Source: ChEMBL document CHEMBL1150387, “Development and experimental validation of a docking strategy for the generation of kinase-targeted libraries” (J Med Chem, 2008)

What was measured:
[1] = molecular target: Mitogen-activated protein kinase 8 (Homo sapiens) (UniProt P45983); experiment: Inhibition of JNK1 at 10 uM by HTRF assay relative to control
How it was run: (§1)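 HTRF kinase assay, one panel of kinases. Inhibitor stock 50 µM in 100% DMSO; tested at 10 µM. ATP and substrate at final levels near Km. Final buffer: 50 mM Hepes/NaOH pH 7.4, 40 µM Na3VO4, 0.005% Tween-20, 1 mM DTT, MnCl2 or MgCl2 at kinase-dependent levels. Started by adding ATP/substrate. Reaction run at room temperature, time varied by kinase. Detection mix in 50 mM Hepes pH 7.4, 0.1% BSA, 150 mM KF, incubated ≥1 h at room temperature. Activity expressed as % of uninhibited control; n=2.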

[2] = molecular target: T1, Calcium/calmodulin-dependent protein kinase type IV (Homo sapiens) (UniProt Q16566); experiment: Inhibition of CaMK4 at 10 uM by HTRF assay relative to control; how it was run: as §1
T1 sequence (whole entry): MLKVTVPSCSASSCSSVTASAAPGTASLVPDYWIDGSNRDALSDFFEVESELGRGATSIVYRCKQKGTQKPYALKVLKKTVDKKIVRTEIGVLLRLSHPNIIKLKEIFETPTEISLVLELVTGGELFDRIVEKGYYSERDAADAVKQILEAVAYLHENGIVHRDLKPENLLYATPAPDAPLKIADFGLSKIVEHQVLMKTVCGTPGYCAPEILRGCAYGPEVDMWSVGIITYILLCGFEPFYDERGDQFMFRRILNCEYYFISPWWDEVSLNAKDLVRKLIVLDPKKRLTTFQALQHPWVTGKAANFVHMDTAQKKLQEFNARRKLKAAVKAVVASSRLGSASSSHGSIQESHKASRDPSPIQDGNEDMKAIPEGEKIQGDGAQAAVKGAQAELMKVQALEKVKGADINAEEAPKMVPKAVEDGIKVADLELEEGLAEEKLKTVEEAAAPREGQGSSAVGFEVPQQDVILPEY

[3] = molecular target: Protein kinase C alpha type (Homo sapiens) (UniProt P17252); experiment: Inhibition of PKCalpha at 10 uM by HTRF assay relative to control; how it was run: as §1
[4] = molecular target: Rho-associated protein kinase 2 (Homo sapiens) (UniProt O75116); experiment: Inhibition of ROCK2 at 10 uM by HTRF assay relative to control; how it was run: as §1
[5] = molecular target: Proto-oncogene tyrosine-protein kinase Src (Homo sapiens) (UniProt P12931); experiment: Inhibition of Src at 10 uM by HTRF assay relative to control; how it was run: as §1
Proto-oncogene tyrosine-protein kinase Src (Homo sapiens), sequence (P12931 2-536 limits assumed): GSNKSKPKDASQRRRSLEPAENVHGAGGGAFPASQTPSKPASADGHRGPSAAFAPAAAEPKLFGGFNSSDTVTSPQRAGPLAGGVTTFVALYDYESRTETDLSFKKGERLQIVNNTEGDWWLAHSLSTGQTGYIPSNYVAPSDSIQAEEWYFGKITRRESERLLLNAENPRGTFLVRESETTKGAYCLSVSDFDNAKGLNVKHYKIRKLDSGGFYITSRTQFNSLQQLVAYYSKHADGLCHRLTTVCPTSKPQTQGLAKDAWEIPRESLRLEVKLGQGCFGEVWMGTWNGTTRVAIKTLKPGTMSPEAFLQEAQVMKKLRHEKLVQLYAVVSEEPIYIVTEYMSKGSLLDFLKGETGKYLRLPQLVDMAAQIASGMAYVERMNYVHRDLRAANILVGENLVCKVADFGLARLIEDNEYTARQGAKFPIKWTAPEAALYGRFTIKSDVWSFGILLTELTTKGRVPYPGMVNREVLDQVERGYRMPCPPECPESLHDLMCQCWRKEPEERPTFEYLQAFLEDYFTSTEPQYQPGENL

[6] = molecular target: Epidermal growth factor receptor (Homo sapiens) (UniProt P00533); experiment: Inhibition of EGFR at 10 uM by HTRF assay relative to control; how it was run: as §1
Epidermal growth factor receptor (Homo sapiens), sequence (P00533 whole entry): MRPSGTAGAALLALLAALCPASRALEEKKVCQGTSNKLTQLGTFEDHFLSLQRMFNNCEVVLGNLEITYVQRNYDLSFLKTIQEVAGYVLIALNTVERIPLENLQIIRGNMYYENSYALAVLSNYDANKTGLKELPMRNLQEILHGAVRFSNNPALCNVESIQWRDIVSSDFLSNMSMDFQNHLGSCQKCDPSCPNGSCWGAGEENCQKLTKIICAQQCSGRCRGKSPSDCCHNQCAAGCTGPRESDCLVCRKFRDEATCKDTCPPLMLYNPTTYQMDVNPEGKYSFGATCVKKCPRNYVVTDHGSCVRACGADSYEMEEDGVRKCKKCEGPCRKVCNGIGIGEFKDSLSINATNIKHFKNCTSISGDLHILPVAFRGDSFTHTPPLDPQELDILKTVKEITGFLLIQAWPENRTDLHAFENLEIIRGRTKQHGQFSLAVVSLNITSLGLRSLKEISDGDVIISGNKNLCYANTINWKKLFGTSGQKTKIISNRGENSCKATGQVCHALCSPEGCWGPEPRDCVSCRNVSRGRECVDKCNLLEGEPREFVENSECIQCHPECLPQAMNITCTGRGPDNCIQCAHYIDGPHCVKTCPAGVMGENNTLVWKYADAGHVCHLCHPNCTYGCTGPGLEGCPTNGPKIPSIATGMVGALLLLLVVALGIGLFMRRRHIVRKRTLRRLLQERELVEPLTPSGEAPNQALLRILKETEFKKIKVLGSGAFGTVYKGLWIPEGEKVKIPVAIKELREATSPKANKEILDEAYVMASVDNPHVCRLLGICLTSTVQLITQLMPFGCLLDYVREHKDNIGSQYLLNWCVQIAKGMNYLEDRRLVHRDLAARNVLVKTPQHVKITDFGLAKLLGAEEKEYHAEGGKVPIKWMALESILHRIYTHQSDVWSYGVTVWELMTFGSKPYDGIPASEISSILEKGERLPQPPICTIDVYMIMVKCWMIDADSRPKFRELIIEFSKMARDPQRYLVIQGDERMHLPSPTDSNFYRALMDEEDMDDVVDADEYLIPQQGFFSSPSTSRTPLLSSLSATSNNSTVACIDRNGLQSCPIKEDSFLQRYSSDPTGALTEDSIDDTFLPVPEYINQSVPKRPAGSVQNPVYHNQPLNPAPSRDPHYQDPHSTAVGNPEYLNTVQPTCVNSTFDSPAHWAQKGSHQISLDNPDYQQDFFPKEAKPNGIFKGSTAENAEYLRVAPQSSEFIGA

[7] = molecular target: Tyrosine-protein kinase Lck (Homo sapiens) (UniProt P06239); experiment: Inhibition of Lck at 10 uM by HTRF assay relative to control; how it was run: as §1
Tyrosine-protein kinase Lck (Homo sapiens), sequence (P06239 2-509 limits assumed): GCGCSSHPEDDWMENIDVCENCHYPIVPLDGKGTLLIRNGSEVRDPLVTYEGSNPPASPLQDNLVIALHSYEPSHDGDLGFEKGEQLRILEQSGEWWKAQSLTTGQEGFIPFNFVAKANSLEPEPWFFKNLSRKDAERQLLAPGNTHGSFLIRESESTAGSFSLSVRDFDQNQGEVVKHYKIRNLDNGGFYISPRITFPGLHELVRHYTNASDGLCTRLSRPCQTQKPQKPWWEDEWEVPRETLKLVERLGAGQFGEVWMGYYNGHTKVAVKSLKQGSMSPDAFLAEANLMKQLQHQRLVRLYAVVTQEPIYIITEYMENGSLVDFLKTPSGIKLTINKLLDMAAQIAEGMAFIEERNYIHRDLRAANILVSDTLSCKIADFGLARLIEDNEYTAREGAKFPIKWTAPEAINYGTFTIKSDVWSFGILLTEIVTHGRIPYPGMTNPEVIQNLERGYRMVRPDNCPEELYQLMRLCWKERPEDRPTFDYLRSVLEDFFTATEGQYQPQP

[8] = Inhibition of IRK at 10 uM by HTRF assay relative to control; how it was run: as §1
[9] = molecular target: Platelet-derived growth factor receptor beta (Homo sapiens) (UniProt P09619); experiment: Inhibition of PDGFRbeta at 10 uM by HTRF assay relative to control; how it was run: as §1
[10] = molecular target: Ribosomal protein S6 kinase alpha-3 (Homo sapiens) (UniProt P51812); experiment: Inhibition of RSK2 at 10 uM by HTRF assay relative to control; how it was run: as §1
[11] = molecular target: Mitogen-activated protein kinase 9 (Homo sapiens) (UniProt P45984); experiment: Inhibition of JNK2 at 10 uM by HTRF assay relative to control; how it was run: as §1
[12] = molecular target: Receptor-type tyrosine-protein kinase FLT3 (Homo sapiens) (UniProt P36888); experiment: Inhibition of FLT3 at 10 uM by HTRF assay relative to control; how it was run: as §1
Receptor-type tyrosine-protein kinase FLT3 (Homo sapiens), sequence (P36888 whole entry): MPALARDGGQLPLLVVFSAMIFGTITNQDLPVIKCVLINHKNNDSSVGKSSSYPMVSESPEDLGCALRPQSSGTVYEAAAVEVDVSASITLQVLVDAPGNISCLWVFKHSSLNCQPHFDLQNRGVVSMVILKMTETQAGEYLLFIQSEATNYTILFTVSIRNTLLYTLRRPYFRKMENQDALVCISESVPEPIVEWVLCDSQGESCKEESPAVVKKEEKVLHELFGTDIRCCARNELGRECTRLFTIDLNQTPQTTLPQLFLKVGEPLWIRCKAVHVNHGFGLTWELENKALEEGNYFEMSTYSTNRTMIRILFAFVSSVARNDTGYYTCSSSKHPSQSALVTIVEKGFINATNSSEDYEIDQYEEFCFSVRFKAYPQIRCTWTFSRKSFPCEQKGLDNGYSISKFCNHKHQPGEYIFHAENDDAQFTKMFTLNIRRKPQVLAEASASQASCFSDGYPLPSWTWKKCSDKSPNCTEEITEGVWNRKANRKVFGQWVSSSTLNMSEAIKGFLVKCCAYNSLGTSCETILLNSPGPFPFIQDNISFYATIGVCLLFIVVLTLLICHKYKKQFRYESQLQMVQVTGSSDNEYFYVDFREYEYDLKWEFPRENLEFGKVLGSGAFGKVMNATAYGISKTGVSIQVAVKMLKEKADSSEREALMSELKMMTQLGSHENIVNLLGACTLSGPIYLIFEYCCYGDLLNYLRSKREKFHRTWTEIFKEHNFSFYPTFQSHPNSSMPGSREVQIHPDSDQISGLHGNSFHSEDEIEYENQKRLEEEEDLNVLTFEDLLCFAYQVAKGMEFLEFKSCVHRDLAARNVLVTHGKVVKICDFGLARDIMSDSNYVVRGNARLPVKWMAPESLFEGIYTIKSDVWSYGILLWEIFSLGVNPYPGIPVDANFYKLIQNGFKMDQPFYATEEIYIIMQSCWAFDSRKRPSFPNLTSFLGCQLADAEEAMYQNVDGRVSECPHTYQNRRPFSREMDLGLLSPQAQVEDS

[13] = molecular target: Focal adhesion kinase 1 (Homo sapiens) (UniProt Q05397); experiment: Inhibition of FAK at 10 uM by HTRF assay relative to control; how it was run: as §1
[14] = molecular target: T2, Mitogen-activated protein kinase 12 (Homo sapiens) (UniProt P53778); experiment: Inhibition of p38-gamma at 10 uM by HTRF assay relative to control; how it was run: as §1
T2 sequence (whole entry): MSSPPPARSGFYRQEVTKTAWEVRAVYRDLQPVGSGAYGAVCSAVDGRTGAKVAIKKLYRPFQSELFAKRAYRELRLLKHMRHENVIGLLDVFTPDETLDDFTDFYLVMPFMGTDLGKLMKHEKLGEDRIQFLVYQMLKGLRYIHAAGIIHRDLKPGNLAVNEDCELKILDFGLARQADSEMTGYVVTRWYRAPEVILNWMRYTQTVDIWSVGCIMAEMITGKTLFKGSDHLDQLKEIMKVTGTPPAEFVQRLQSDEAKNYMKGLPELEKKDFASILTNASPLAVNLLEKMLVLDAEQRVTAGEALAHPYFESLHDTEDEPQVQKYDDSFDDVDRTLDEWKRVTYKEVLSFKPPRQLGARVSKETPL

[15] = molecular target: 3-phosphoinositide-dependent protein kinase 1 (Homo sapiens) (UniProt O15530); experiment: Inhibition of PDK1 at 10 uM by HTRF assay relative to control
3-phosphoinositide-dependent protein kinase 1 (Homo sapiens), sequence (O15530 whole entry, looked up): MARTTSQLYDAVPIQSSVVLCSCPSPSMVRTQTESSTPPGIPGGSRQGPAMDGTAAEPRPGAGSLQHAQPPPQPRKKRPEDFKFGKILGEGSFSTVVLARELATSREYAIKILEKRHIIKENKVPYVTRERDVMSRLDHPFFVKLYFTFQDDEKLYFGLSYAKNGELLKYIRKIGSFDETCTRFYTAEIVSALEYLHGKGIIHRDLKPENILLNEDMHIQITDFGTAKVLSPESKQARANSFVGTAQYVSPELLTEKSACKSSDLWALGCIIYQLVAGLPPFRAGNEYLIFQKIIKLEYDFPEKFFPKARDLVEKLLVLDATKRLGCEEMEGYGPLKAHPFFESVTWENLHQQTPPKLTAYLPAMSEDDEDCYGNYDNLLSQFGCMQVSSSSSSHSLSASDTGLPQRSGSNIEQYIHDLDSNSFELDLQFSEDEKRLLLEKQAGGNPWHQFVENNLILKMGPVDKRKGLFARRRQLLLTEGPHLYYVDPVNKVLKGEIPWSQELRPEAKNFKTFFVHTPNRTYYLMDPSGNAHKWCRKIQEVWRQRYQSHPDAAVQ

[16] = molecular target: T3, Tyrosine-protein kinase ZAP-70 (Homo sapiens) (UniProt P43403); experiment: Inhibition of ZAP70 at 10 uM by HTRF assay relative to control; how it was run: as §1
T3 sequence (whole entry): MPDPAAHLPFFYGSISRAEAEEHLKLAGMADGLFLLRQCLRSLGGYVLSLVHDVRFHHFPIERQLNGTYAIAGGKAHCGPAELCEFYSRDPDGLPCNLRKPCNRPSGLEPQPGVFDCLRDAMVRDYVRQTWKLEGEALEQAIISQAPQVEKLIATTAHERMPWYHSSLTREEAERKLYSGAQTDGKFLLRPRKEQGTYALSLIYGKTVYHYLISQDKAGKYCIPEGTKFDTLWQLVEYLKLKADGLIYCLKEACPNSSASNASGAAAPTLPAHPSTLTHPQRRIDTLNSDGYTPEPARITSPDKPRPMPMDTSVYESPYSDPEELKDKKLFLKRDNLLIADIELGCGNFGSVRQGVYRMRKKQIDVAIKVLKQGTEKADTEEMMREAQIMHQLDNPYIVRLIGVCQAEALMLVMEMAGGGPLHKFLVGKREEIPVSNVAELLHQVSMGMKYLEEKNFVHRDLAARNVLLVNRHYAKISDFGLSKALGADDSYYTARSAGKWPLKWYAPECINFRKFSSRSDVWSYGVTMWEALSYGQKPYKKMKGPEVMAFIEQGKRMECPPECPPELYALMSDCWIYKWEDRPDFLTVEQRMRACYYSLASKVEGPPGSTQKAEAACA

Mitogen-activated protein kinase 8 (Homo sapiens), sequence (P45983 whole entry): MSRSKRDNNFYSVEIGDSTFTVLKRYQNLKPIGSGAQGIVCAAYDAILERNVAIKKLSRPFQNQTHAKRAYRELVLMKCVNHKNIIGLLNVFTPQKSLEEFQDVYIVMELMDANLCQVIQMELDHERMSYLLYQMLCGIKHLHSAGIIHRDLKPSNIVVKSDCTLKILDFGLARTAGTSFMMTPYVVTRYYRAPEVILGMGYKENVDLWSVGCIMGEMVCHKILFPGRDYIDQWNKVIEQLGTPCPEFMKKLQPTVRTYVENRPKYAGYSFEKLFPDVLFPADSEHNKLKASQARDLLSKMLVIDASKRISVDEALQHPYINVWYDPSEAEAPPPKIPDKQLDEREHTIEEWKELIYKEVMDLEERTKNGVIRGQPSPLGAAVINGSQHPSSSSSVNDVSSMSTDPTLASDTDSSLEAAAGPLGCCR

| SMILES | inhibition [1] [%] | inhibition [2] [%] | inhibition [3] [%] | inhibition [4] [%] | inhibition [5] [%] | inhibition [6] [%] | inhibition [7] [%] | inhibition [8] [%] | inhibition [9] [%] | inhibition [10] [%] | inhibition [11] [%] | inhibition [12] [%] | inhibition [13] [%] | inhibition [14] [%] | inhibition [15] [%] | inhibition [16] [%] |
| --- | --- | --- | --- | --- | --- | --- | --- | --- | --- | --- | --- | --- | --- | --- | --- | --- |
| O=C(C1CCN(c2nccc(Nc3ccccc3)n2)CC1)N1CC[C@@H](O)C1 | 0 | 0 | 0 | 0 | 4 | 0 | 0 | 0 | 6 | 0 | 5 | 0 | 0 | 0 | 2 | 3 |
| Cc1cccc(N(C)c2cc(Nc3ccc(CC(=O)Nc4ccc5ncsc5c4)cc3)ncn2)c1 | 7 | 0 | 0 | 22 | 6 | 87 | 0 | 0 | 48 | 0 | 5 | 67 | 15 | 0 | 1 | 5 |
| O=C(NC[C@@H]1CCCO1)c1cccc(Nc2nccc(Nc3ccc4ncsc4c3)n2)c1 | 94 | 0 | 1 | 19 | 97 | 43 | 84 | 83 | 98 | 9 | 87 | 99 | 99 | 3 | 3 | 19 |
| O=C(c1nc(SCc2ccc(Cl)cc2)n2ccccc12)N1CCN(c2ncnc3c2CN(Cc2ccccc2)CC3)CC1 | 7 | 0 | 0 | 0 | 0 | 0 | 0 | 0 | 7 | 0 | 1 | 0 | 0 | 0 | 0 | 3 |
| Nc1nc(Nc2ccc3ncsc3c2)cc(N2CCC[C@H]2C(=O)N[C@@H](CO)c2ccccc2)n1 | 0 | 0 | 0 | 2 | 0 | 2 | 0 | 1 | 6 | 0 | 4 | 0 | 7 | 1 | 2 | 6 |
| Clc1ccc2sc(CN3CCN(c4ncnc5c4CN(Cc4ccccc4)CC5)CC3)cc2c1 | 3 | 0 | 8 | 0 | 0 | 0 | 0 | 7 | 5 | 5 | 5 | 0 | 1 | 2 | 3 | 5 |
| COc1cccc(Nc2cc(N3CCC[C@H]3C(=O)NCCc3ccc(O)cc3)nc(N)n2)c1 | 1 | 0 | 0 | 0 | 2 | 0 | 0 | 0 | 0 | 0 | 2 | 0 | 3 | 0 | 0 | 2 |
| Cc1cccc(Nc2cc(Nc3cccc(C(=O)N(CC(C)O)CC(C)O)c3)ncn2)c1 (stereo not drawn) | 7 | 0 | 1 | 2 | 26 | 100 | 26 | 0 | 32 | 0 | 8 | 27 | 20 | 0 | 2 | 6 |
